Data: ChEMBL document CHEMBL1165950, “Design and synthesis of new potent anticancer pyrazoles with high FLT3 kinase inhibitory selectivity” (Bioorg Med Chem, 2010)

Tests used:
Type in all cases: functional
[1] = system: MDA-MB-435; assay: Cytotoxicity against human MDA-MB-435 cells assessed as cell growth at 0.001 uM after 48 hrs by sulforhodamine B assay; settings: MDA-MB-435, 48 h, read-out: Activity
[2] = system: HOP-62; assay: Cytotoxicity against human HOP62 cells assessed as cell growth at 1 uM after 48 hrs by sulforhodamine B assay; settings: HOP-62, 48 h, read-out: Activity
[3] = system: K562; assay: Cytotoxicity against human K562 cells assessed as cell growth at 100 nM after 48 hrs by sulforhodamine B assay; settings: K562, 48 h, read-out: Activity
[4] = system: UACC-257; assay: Cytotoxicity against human UACC257 cells assessed as cell growth at 100 nM after 48 hrs by sulforhodamine B assay; settings: UACC-257, 48 h, read-out: Activity
[5] = system: MDA-MB-231; assay: Cytotoxicity against human MDA-MB-231 cells assessed as cell growth at 10 uM after 48 hrs by sulforhodamine B assay; settings: MDA-MB-231, 48 h, read-out: Activity
[6] = system: NCI-H460; assay: Cytotoxicity against human NCI-H460 cells assessed as cell growth at 10 uM; settings: read-out: Activity
Method in brief: (§1)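 NCI-60 screen: cells grown in RPMI 1640 with 5% FBS and 2 mM L-glutamine, plated at 5000–40,000 cells/well according to doubling time, and preincubated 24 h at 37 °C, 5% CO2. The single 10 µM dose (DMSO stock) was added, then incubated 48 h. Cells were TCA-fixed and stained with 0.4% SRB, read at 515 nm, and growth % calculated against time-zero and control plates.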

[7] = system: SK-OV-3; assay: Growth inhibition of human SKOV3 cells after 48 hrs by sulforhodamine B assay; settings: SK-OV-3, 48 h; for CC50: read-out: LC50 (the source's name)
Method in brief: (§2)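 NCI 60-cell screen, five-dose mode. Cells grown in RPMI 1640 with 5% FBS and 2 mM L-glutamine and plated at 5000-40,000 cells/well according to doubling time. After 24 h preincubation, a Tz plate was TCA-fixed. Five concentrations (10-fold or 1/2 log dilutions) were applied for 48 h at 37 °C. SRB staining read at 515 nm. IC50 taken from [(Ti-Tz)/(C-Tz)]×100 = 50.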

[8] = system: SF-268; assay: Cytotoxicity against human SF268 cells assessed as cell growth at 100 nM after 48 hrs by sulforhodamine B assay; settings: SF-268, 48 h, read-out: Activity
[9] = system: CAKI-1; assay: Cytotoxicity against human Caki1 cells assessed as cell growth at 10 uM; settings: read-out: Activity
Method in brief: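 Single-dose NCI-60 screen at 10 µM. Cells were grown in RPMI 1640 with 5% FBS and 2 mM L-glutamine, then treated for 48 h at 37 °C. Protein was measured by SRB staining with absorbance at 515 nm. Percentage growth was recorded, and inhibition percentage was calculated as 100 minus growth percentage.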

[10] = system: HOP-92; assay: Cytotoxicity against human HOP92 cells assessed as cell growth at 0.001 uM after 48 hrs by sulforhodamine B assay; settings: HOP-92, 48 h, read-out: Activity
[11] = system: PC-3; assay: Cytotoxicity against human PC3 cells assessed as cell growth at 1 uM after 48 hrs by sulforhodamine B assay; settings: PC-3, 48 h, read-out: Activity
[12] = system: HOP-62; assay: Cytotoxicity against human HOP62 cells assessed as cell growth at 0.01 uM after 48 hrs by sulforhodamine B assay; settings: HOP-62, 48 h, read-out: Activity
[13] = system: COLO 205; assay: Cytotoxicity against human COLO205 cells assessed as cell growth at 100 nM after 48 hrs by sulforhodamine B assay; settings: COLO 205, 48 h, read-out: Activity
[14] = system: HT-29; assay: Growth inhibition of human HT-29 cells after 48 hrs by sulforhodamine B assay; settings: HT-29, 48 h; for CC50: read-out: LC50 (the source's name); method in brief: as §2
[15] = system: SNB-19; assay: Cytotoxicity against human SNB19 cells assessed as cell growth at 10 uM; settings: read-out: Activity; method in brief: as §1
[16] = system: IGROV-1; assay: Cytotoxicity against human IGROV1 cells assessed as cell growth at 10 uM after 48 hrs by sulforhodamine B assay; settings: IGROV-1, 48 h, read-out: Activity
[17] = system: HCT-116; assay: Cytotoxicity against human HCT116 cells assessed as cell growth at 0.001 uM after 48 hrs by sulforhodamine B assay; settings: HCT-116, 48 h, read-out: Activity
[18] = system: SNB-75; assay: Cytotoxicity against human SNB75 cells assessed as cell growth at 0.001 uM after 48 hrs by sulforhodamine B assay; settings: SNB-75, 48 h, read-out: Activity
[19] = system: UACC-257; assay: Cytotoxicity against human UACC257 cells assessed as cell growth at 0.001 uM after 48 hrs by sulforhodamine B assay; settings: UACC-257, 48 h, read-out: Activity
[20] = system: 786-0; assay: Growth inhibition of human 786-0 cells after 48 hrs by sulforhodamine B assay; settings: 786-0, 48 h; for CC50: read-out: LC50 (the source's name)
Method in brief: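 NCI five-dose SRB assay in RPMI 1640 with 5% FBS and 2 mM L-glutamine. Cells were preincubated 24 h, then exposed 48 h at 37 °C to five concentrations (10-fold or half-log serial dilutions from DMSO stocks). TCA fixation, SRB staining, and absorbance at 515 nm followed. IC50 was taken where [(Ti−Tz)/(C−Tz)]×100 = 50, with Tz as time-zero cell density.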

[21] = system: LOX IMVI; assay: Cytotoxicity against human LOXIMVI cells assessed as cell growth at 10 uM; settings: read-out: Activity; method in brief: as §1
[22] = system: HCT-15; assay: Cytotoxicity against human HCT15 cells assessed as cell growth at 1 uM after 48 hrs by sulforhodamine B assay; settings: HCT-15, 48 h, read-out: Activity
[23] = system: NCI-H460; assay: Cytotoxicity against human NCI-H460 cells assessed as cell growth at 100 nM after 48 hrs by sulforhodamine B assay; settings: NCI-H460, 48 h, read-out: Activity
[24] = system: T47D; assay: Cytotoxicity against human T47D cells assessed as cell growth at 1 uM after 48 hrs by sulforhodamine B assay; settings: read-out: Activity
[25] = system: LOX IMVI; assay: Cytotoxicity against human LOXIMVI cells assessed as cell growth at 0.001 uM after 48 hrs by sulforhodamine B assay; settings: read-out: Activity
[26] = system: OVCAR-5; assay: Cytotoxicity against human OVCAR5 cells assessed as cell growth at 10 uM; settings: read-out: Activity; method in brief: as §1
[27] = system: DU-145; assay: Cytotoxicity against human DU145 cells assessed as cell growth at 1 uM after 48 hrs by sulforhodamine B assay; settings: DU-145, 48 h, read-out: Activity
[28] = system: NCI-H522; assay: Growth inhibition of human NCI-H522 cells after 48 hrs by sulforhodamine B assay; settings: NCI-H522, 48 h; for CC50: read-out: LC50 (the source's name); method in brief: as §2
[29] = system: MDA-MB-435; assay: Growth inhibition of human MDA-MB-435 cells after 48 hrs by sulforhodamine B assay; settings: MDA-MB-435, 48 h; for CC50: read-out: LC50 (the source's name); method in brief: as §2
[30] = system: MDA-MB-468; assay: Cytotoxicity against human MDA-MB-468 cells assessed as cell growth at 10 uM after 48 hrs by sulforhodamine B assay; settings: MDA-MB-468, 48 h, read-out: Activity

Compound	growth at 0.001 µM [1]	growth at 1 µM [2]	growth at 0.1 µM [3]	growth at 0.1 µM [4]	growth at 10 µM [5]	growth at 10 µM [6]	GI50 [7]	TGI [7]	CC50 [7]	growth at 0.1 µM [8]	growth at 10 µM [9]	growth at 0.001 µM [10]	growth at 1 µM [11]	growth at 0.01 µM [12]	growth at 0.1 µM [13]	GI50 [14]	TGI [14]	growth at 10 µM [15]	growth at 10 µM [16]	growth at 0.001 µM [17]	other results
COc1cc(C)cc(-c2c(-c3ccnc(-c4ccc(N(C)C)cc4)c3)cnn2CC#N)c1	88%	31%	7%	41%	25%	-5.33%	0.504 µM	> 100 µM	> 100 µM	29%	15.9%	26%	13%	62%	7%	0.0377 µM	0.211 µM	26.5%	-6%	102%	growth at 0.001 µM [18]: 88%; growth at 0.001 µM [19]: 89%; GI50 [20]: 0.0853 µM; TGI [20]: > 100 µM; CC50 [20]: > 100 µM; growth at 10 µM [21]: 4.55%; growth at 1 µM [22]: 9%; growth at 0.1 µM [23]: -43%; growth at 1 µM [24]: 19%; growth at 0.001 µM [25]: 88%; growth at 10 µM [26]: 77.7%; growth at 1 µM [27]: -47%; GI50 [28]: 0.027 µM; TGI [28]: 0.0846 µM; CC50 [28]: 3.22 µM; GI50 [29]: 0.0226 µM; TGI [29]: 0.0669 µM; CC50 [29]: > 100 µM; growth at 10 µM [30]: -59%
COc1cc(C)cc(-c2nn(CC#N)cc2-c2ccc(-c3cccc(C(C)=O)c3)nc2)c1	101%	16%	27%	70%	1%	17.4%	3.13 µM	9.1 µM	> 100 µM	91%	17.8%	84%	20%	83%	88%	3.28 µM	18.7 µM	27.8%	-40%	101%	CC50 [14]: > 100 µM; growth at 0.001 µM [18]: 82%; growth at 0.001 µM [19]: 94%; GI50 [20]: 3.52 µM; TGI [20]: 93 µM; CC50 [20]: > 100 µM; growth at 10 µM [21]: 25.4%; growth at 1 µM [22]: 12%; growth at 0.1 µM [23]: 84%; growth at 1 µM [24]: -7%; growth at 0.001 µM [25]: 98%; growth at 10 µM [26]: 91.3%; growth at 1 µM [27]: -38%; GI50 [28]: 1.64 µM; TGI [28]: 6.72 µM; CC50 [28]: > 100 µM; CC50 [29]: > 100 µM; growth at 10 µM [30]: -53%
COc1cc(C)cc(-c2c(-c3ccnc(-c4ccc(C(C)=O)cc4)c3)cnn2CC#N)c1	100%	19%	47%	81%	26%	104%	4.22 µM	> 100 µM	> 100 µM	85%	70.4%	84%	24%	81%	102%	3.21 µM	> 100 µM	73.7%	14%	97%	CC50 [14]: > 100 µM; growth at 0.001 µM [18]: 80%; growth at 0.001 µM [19]: 95%; GI50 [20]: 3.11 µM; TGI [20]: > 100 µM; CC50 [20]: > 100 µM; growth at 10 µM [21]: 58.8%; growth at 1 µM [22]: 12%; growth at 0.1 µM [23]: 87%; growth at 1 µM [24]: -9%; growth at 0.001 µM [25]: 101%; growth at 10 µM [26]: 95%; growth at 1 µM [27]: 16%; GI50 [28]: 1.93 µM; TGI [28]: 6.96 µM; CC50 [28]: > 100 µM; GI50 [29]: 1.93 µM; TGI [29]: > 100 µM; CC50 [29]: > 100 µM; growth at 10 µM [30]: -55%
Cc1cc(O)cc(-c2nn(CC#N)cc2-c2ccnc(-c3ccc(N(C)C)cc3)c2)c1	99%	13%	80%	83%	-21%	25.6%	2.85 µM	8.03 µM	> 100 µM	90%	44.5%	80%	18%	89%	94%	4.65 µM	20.8 µM	46.4%	-37%	95%	CC50 [14]: 93.9 µM; growth at 0.001 µM [18]: 83%; growth at 0.001 µM [19]: 96%; GI50 [20]: 3.41 µM; TGI [20]: 16.6 µM; CC50 [20]: > 100 µM; growth at 10 µM [21]: 33.7%; growth at 1 µM [22]: 14%; growth at 0.1 µM [23]: 90%; growth at 1 µM [24]: 5%; growth at 0.001 µM [25]: 103%; growth at 10 µM [26]: 111%; growth at 1 µM [27]: -7%; GI50 [28]: 1.93 µM; TGI [28]: 7.14 µM; CC50 [28]: 68.1 µM; GI50 [29]: 1.01 µM; TGI [29]: 3.21 µM; CC50 [29]: > 100 µM; growth at 10 µM [30]: -61%
COc1cc(C)cc(-c2nn(CC#N)cc2-c2ccnc(-c3ccc(N(C)C)cc3)c2)c1	103%	5%	10%	28%	4%	2.65%	0.304 µM	0.882 µM	> 100 µM	31%	13.9%	102%	17%	99%	-15%	0.481 µM	2.88 µM	15.9%	-6%	96%	CC50 [14]: 37.2 µM; growth at 0.001 µM [18]: 95%; growth at 0.001 µM [19]: 90%; GI50 [20]: 0.42 µM; TGI [20]: 5.43 µM; CC50 [20]: > 100 µM; growth at 10 µM [21]: 5.2%; growth at 1 µM [22]: -1%; growth at 0.1 µM [23]: 8%; growth at 1 µM [24]: 10%; growth at 0.001 µM [25]: 98%; growth at 10 µM [26]: 55.9%; growth at 1 µM [27]: -40%; GI50 [28]: 0.196 µM; TGI [28]: 0.492 µM; CC50 [28]: 3.24 µM; GI50 [29]: 0.235 µM; TGI [29]: 0.613 µM; CC50 [29]: > 100 µM; growth at 10 µM [30]: -63%
